Data on one compound can be found in ChEMBL document CHEMBL1671683, “Activity of linezolid in an in vitro pharmacokinetic-pharmacodynamic model using different dosages and Staphylococcus aureus and Enterococcus faecalis strains with and without a hypermutator phenotype” (Antimicrob Agents Chemother, 2010).

Series [1] can be described thus: Total clearance in two-compartment pharmacokinetic/pharmacodynamic model at 200 mg, bid administered as 0.5 hrs infusion. Type of series: ADME, organism-based. The settings on record: iv.
A short description of series [2]: Total clearance in two-compartment pharmacokinetic/pharmacodynamic model at 600 mg, bid administered as 0.5 hr infusion over 24 hrs. The class given is ADME, organism-based. The settings on record: in vivo, iv.
Series [3] concerns Enterococcus faecalis. In words: Bactericidal activity against 24 hrs peripheral compartment culture samples of Enterococcus faecalis Ef1497 in two-compartment pharmacokinetic/pharmacodynamic model assessed as effect on bacterial count at 800 mg, bid administered as 0.5 hr infusion. Type of series: functional. The procedure, abridged: (§1)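 An 18-h culture concentrated 50-fold was injected into the peripheral compartment 3 h pre-sampling (~10^8 CFU/ml E. faecalis, 10^9 S. aureus). Counts came from dilution plating (detection limit 2–3 log10 CFU/ml), expressed as Δlog CFU/ml from treatment start. Run in duplicate.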

Series [4] relates to Enterococcus faecalis. Kind of series: AUBC (0 to 24 hrs) in Enterococcus faecalis ATCC 29212 in two-compartment pharmacokinetic/pharmacodynamic model at 200 mg, bid administered as 0.5 hr infusion for 2 days. Type of series: functional. An outline of the steps: (§2)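 Hollow-fibre two-compartment model in cation-adjusted, protein-free MH broth at 37°C. Human total-plasma linezolid profile simulated as 0.5-h infusion every 12 h for 48 h. Concentrated 18-h culture injected into the peripheral compartment 3 h before first sample, giving about 10^8 (E. faecalis) or 10^9 (S. aureus) CFU/ml. Viable counts by dilution plating over 0–24 h. Area indices calculated versus growth control curve. Duplicate runs.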

The test system of series [5] is Enterococcus faecalis. Kind of series: ABBC (0 to 24 hrs) in Enterococcus faecalis Ef1497 MutM3 in two-compartment pharmacokinetic/pharmacodynamic model at 200 mg, bid administered as 0.5 hr infusion for 2 days. Type of series: functional. An outline of the steps:
as §2

The next series concerns Staphylococcus aureus. Kind of series: Bactericidal activity against 12.5 hrs peripheral compartment culture samples of Staphylococcus aureus RN4220 in two-compartment pharmacokinetic/pharmacodynamic model assessed as effect on bacterial count at 600 mg, bid administered as 0.5 hr infusion. Type of series: functional. An outline of the steps:
as §1

Series [6] can be described thus: Total clearance in two-compartment pharmacokinetic/pharmacodynamic model at 200 mg, bid administered as 0.5 hr infusion over 24 hrs. The class given is ADME, organism-based. The settings on record: in vivo, iv.
Series [7] in a line: Residual concentration at the end of the administration interval in two-compartment pharmacokinetic/pharmacodynamic model at 800 mg, bid administered as 0.5 hrs infusion. Type of series: ADME. The settings on record: iv, read-out: Drug uptake.
The test system of series [8] is Enterococcus faecalis. In words: Bactericidal activity against 0.5 hrs peripheral compartment culture samples of Enterococcus faecalis Ef1497 in two-compartment pharmacokinetic/pharmacodynamic model assessed as effect on bacterial count at 800 mg, bid administered as 0.5 hr infusion. The class given is functional. The procedure, abridged: (§3)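 Two-compartment hollow-fibre model in cation-adjusted, protein-free MH broth, 37°C. Linezolid given as simulated 0.5-h infusion twice daily. Inoculum grown 18 h, concentrated 50-fold and placed in the peripheral compartment 3 h before t0. Peripheral samples at set times counted by dilution plating. First 10-fold dilution not plated, limiting detection to 2–3 log10 CFU/ml. Δlog CFU/ml taken from t0 count. Duplicates.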

Series [9] has as its system Enterococcus faecalis. Kind of series: Bactericidal activity against 2 hrs peripheral compartment culture samples of Enterococcus faecalis Ef1497 MutM3 in two-compartment pharmacokinetic/pharmacodynamic model assessed as effect on bacterial count at 200 mg, bid administered as 0.5 hr infusion. The class given is functional. The procedure, abridged:
as §1

For series [10], the system named is Enterococcus faecalis. Kind of series: Bactericidal activity against 1 hr peripheral compartment culture samples of Enterococcus faecalis Ef1497 MutM3 in two-compartment pharmacokinetic/pharmacodynamic model assessed as effect on bacterial count at 200 mg, bid administered as 0.5 hr infusion. Type of series: functional. The procedure, abridged: as §3
For series [11], the system named is Enterococcus faecalis. Kind of series: AUBC (0 to 24 hrs) in Enterococcus faecalis Ef1497 MutM3 in two-compartment pharmacokinetic/pharmacodynamic model at 200 mg, bid administered as 0.5 hr infusion for 2 days. The class given is functional. An outline of the steps:
as §2

A short description of series [12]: Cmax in healthy human at 600 mg, iv, bid administered as 0.5 hr infusion. The class given is ADME, organism-based. Details: dose 600 mg, route intravenous. The settings on record: in vivo.
Series [13] is described as follows: Mean residence time in two-compartment pharmacokinetic/pharmacodynamic model at 200 mg, bid administered as 0.5 hrs infusion. Type of series: ADME, organism-based. The settings on record: iv.
Series [14] has as its system Enterococcus faecalis. Kind of series: AUBC (0 to 24 hrs) in Enterococcus faecalis Ef1497 in two-compartment pharmacokinetic/pharmacodynamic model at 600 mg, bid administered as 0.5 hr infusion for 2 days. Type of series: functional. The procedure, abridged: as §2

Consider `CC(=O)NC[C@H]1CN(c2ccc(N3CCOCC3)c(F)c2)C(=O)O1` [LINEZOLID], for which the clearance was 248 mL/min in series [1], 215 mL/min in series [2] and 252 mL/min in series [6]. Also, the log10CFU/ml with Enterococcus faecalis [3] is -0.04; in the series with Staphylococcus aureus it was -0.26; in the series on Enterococcus faecalis [8], 0.08; with Enterococcus faecalis [9], 0.06; in the series on Enterococcus faecalis [10], 0.02. Besides, the AUBC came to 214 log10CFU/ml.hr in the series with Enterococcus faecalis [4], 212.2 log10CFU/ml.hr in the series on Enterococcus faecalis [11] and 215.6 log10CFU/ml.hr with Enterococcus faecalis [14]. For the same compound, the ABBC with Enterococcus faecalis [5] amounted to 2.32 log10CFU/ml.hr. In addition, in series [7], the concentration at 0.5 h amounted to 1.15 µg/mL. The compound further gave a Cmax in [12] of 14.1 µg/mL. The compound further showed an MRT in [13] of 8.65 h.

A word on the clearance: it is the volume of plasma or blood freed of the substance per unit of time. A higher clearance goes with a high capacity for elimination. One may read the Cmax as the maximum level reached in the sampled fluid or tissue. In general, MRT refers to the average time that molecules of a dose stay in the body.
